A selection: hits, their analogues and other compounds. The true share with any hit is near 2.9%.
DENV2 CPE rescue: DENV2-induced cell death inhibition. DENV2-infected cells, cytopathic effect rescue, plate reader. CPE inhibition, % at 9.99 µM. 1.7% of 350,000 active; in the data active = CPE inhibition above about 20%, passing the limit was not always enough; tested in BHK-21 cells
SIRT5 inh: blocks human SIRT5 desuccinylation of peptide; Q9NXA8; Purified SirT5, succinyl-peptide AMC, trypsin-coupled fluorescence; inhibition, % at 15 µM; AID 652115; 1.1% of 330,000 active; in the data active = inhibition above about 15%
E-selectin induc: induces E-selectin expression in human endothelial cells | P16581 | HUVEC E-selectin immunofluorescence imaging; normalized: neutral wells 0, TNF-alpha wells 100 | activation, % at 7.58 µM | 0.37% of 260,000 active | AID 686992;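 active = mean E-selectin-positive cell signal at least 10% of the positive control, reached in at least 60% of replicates, without over 20% cell loss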
Target sequence (P16581 whole entry, looked up): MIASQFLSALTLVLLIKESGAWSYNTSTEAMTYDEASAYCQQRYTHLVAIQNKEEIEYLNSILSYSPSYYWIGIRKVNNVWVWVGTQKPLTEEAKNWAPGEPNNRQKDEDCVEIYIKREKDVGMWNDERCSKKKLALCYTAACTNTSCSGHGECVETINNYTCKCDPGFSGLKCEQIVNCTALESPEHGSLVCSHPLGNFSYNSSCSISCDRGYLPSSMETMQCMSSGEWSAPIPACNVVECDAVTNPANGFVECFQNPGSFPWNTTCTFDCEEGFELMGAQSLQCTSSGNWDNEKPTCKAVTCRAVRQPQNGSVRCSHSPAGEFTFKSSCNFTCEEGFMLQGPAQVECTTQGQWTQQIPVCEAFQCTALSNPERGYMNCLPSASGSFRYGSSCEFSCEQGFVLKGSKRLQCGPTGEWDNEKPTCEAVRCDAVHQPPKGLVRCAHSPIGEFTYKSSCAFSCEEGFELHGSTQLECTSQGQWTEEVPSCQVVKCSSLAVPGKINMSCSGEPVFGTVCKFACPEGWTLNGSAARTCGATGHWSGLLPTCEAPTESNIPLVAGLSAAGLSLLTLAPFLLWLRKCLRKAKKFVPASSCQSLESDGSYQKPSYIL
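System: HUVEC, human umbilical vein endothelial cells; quantity: 3,000 cells/well; buffer or medium: EGM-2 medium, gelatin-coated wells; dosing: single-point compound dose; detection: immunofluorescence imaging; evaluation: % PE-positive cells; benchmarks: TNF-alpha, DMSO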
Numbers stand for hits; - = inactive; ? = inconclusive; . = no result shown; ! = not active in a repeat.

SMILES	DENV2 CPE rescue	SIRT5 inh	E-selectin induc
COc1ccc(S(=O)(=O)Nc2ccc3c(c2)C(=O)N([C@H](C)CO)C[C@@H](C)[C@@H](CN(C)Cc2ccc(Oc4ccccc4)cc2)O3)cc1	?	30	-
Cc1ccc(S(=O)(=O)Nc2ccc3c(c2)C(=O)N([C@@H](C)CO)C[C@@H](C)[C@@H](CN(C)C(=O)Nc2c(C)noc2C)OCCCC[C@H](C)O3)cc1	-	-	.
COc1ccc2c3c([nH]c2c1)[C@H](CO)N(C(=O)CN1CCOCC1)CC31CN(Cc2ccccc2)C1	52	-	-
CC(=O)c1cc(N2CCOCC2)ccc1[N+](=O)[O-]	-	15.5	-
Cc1cc(C)c2c(CN3CCCC3)cc(=O)oc2c1	-	-	-
COc1cccc2oc3cc(C#Cc4ccccn4)ccc3c(=O)c12	48	.	-
COc1ccccc1OCC(=O)NCC1CCCN(C(=O)c2ccccc2SC)C1 (stereo not drawn)	-	-	.
CN1C(C(=O)NCc2ccc(OC(F)(F)F)cc2)CC2Cn3c(nc4cc(Cl)c(Cl)cc43)C21 (stereo not drawn)	-	.	-
Cc1ncoc1C(=O)N1CCCC(C(=O)c2ccc(Oc3ccccc3)cc2)C1 (stereo not drawn)	-	-	.
CN1C(C(=O)NCc2ccc(OC(F)(F)F)cc2)CC2Cn3c(nc4ccccc43)C21 (stereo not drawn)	32.3	.	-
CCCCN1C(N)=NC[C@@H]1C(C)O (stereo partly drawn)	23	.	-
C[C@@H]1CN([C@H](C)CO)C(=O)c2cccc(NC(=O)c3nc4ccccc4s3)c2O[C@@H]1CN(C)C(=O)NC1CCCCC1	-	34	-
Cc1cc(C)cc(OCC(=O)N(C)CC(=O)Nc2ccc(Cl)c(C(F)(F)F)c2)c1	-	-	.
CCCC(C)NC(=O)CN1C(=O)NC2(CCc3ccccc32)C1=O (stereo not drawn)	-	-	.
NC(=O)CC(NC(=O)Cc1cccc2ccccc12)c1ccc(NC2CCC2)c([N+](=O)[O-])c1 (stereo not drawn)	-	.	-
C[C@@H]1CCCCO[C@@H](CN(C)Cc2ccc(C(F)(F)F)cc2)[C@H](C)CN([C@@H](C)CO)C(=O)c2cc(NS(=O)(=O)c3ccccc3)ccc2O1	-	21	-
Cc1ccc(OCc2ccc(Br)cc2)c([N+](=O)[O-])n1	-	-	.
O=C(O)c1cccc(-n2cccc2/C=C2\NC(=O)N(Cc3ccc(F)cc3)C2=O)c1	.	16	.
C[C@@H]1CN([C@@H](C)CO)C(=O)c2cc(NS(=O)(=O)c3ccccc3)ccc2O[C@@H]1CN(C)Cc1ccc(C(F)(F)F)cc1	-	-	-
C[C@@H]1CN([C@@H](C)CO)C(=O)Cc2cc(NS(=O)(=O)c3cn(C)cn3)ccc2O[C@@H]1CN(C)Cc1ccc(Oc2ccccc2)cc1	-	-	-
Cc1cnc(NS(=O)(=O)c2ccc(N)cc2)nc1-c1ccccc1O	-	-	-
O=c1ccc(-c2ccc(S(=O)(=O)Nc3cccc(Br)c3)o2)n[nH]1	27.2	-	.
CCN(CC)C(=O)[C@H]1C[C@H](CC(=O)NCc2cccc(C(F)(F)F)c2)C(=O)N2CCc3c([nH]c4cc(CCC(=O)N(C)C)ccc34)[C@]12C	-	-	.
CCOc1ccccc1NC(=S)N(CCOC)C1CCN(C(C)=O)CC1	-	-	.
COc1cc(C=c2c3ccccc3n3c2cc(-c2ccccc2)[n+]3C)cc(OC)c1OC	-	-	139
SMILES	DENV2 CPE rescue	SIRT5 inh	E-selectin induc
O=C(NCCc1ccccn1)c1ccc(OC(F)F)cc1	-	-	-
COc1ccc(-c2[nH]ncc2CN2CCCN(c3ccccc3)CC2)c(F)c1	-	-	.
C=CCOc1ccccc1OCC(O)CNC(C)C (stereo not drawn)	39.7	-	-
CC(C)NC(=O)Nc1ccc2c(c1)C(=O)N([C@@H](C)CO)C[C@H](C)[C@@H](CN(C)S(=O)(=O)c1ccc(Cl)cc1)OCCCC[C@H](C)O2	-	-	.
O=C(Nc1nc2cc3c(cc2s1)OCO3)c1ccc(N2C(=O)CCC2=O)cc1	-	-	-
CCCC#Cc1ccc([C@@H]2[C@@H](CO)N3CCCCN(Cc4ccncc4)C[C@H]23)cc1	46.6	-	-
CCCCCCCOC(=O)C1=C(C)Nc2ncnn2C1c1cccs1 (stereo not drawn)	.	.	-
O=C(C1CCC1)N1CC[C@@H]2[C@@H](CO)Nc3ccc(C#Cc4ccc(F)cc4)cc3[C@@H]21	-	-	38
COc1ccc2c3c([nH]c2c1)[C@@H](CO)N(S(C)(=O)=O)CC31CCN(CC2CCCC2)CC1	53.8	-	-
O=C(NCc1ccccc1F)[C@@H]1[C@@H](CO)[C@@H]2Cn3c(cccc3=O)[C@@H]2N1CC1CCCC1	-	-	-
COc1ccc(S(=O)(=O)Nc2ccc3c(c2)C(=O)N([C@H](C)CO)C[C@@H](C)[C@H](CN(C)C(=O)Nc2ccc(C(F)(F)F)cc2)OCCCC[C@H](C)O3)cc1	-	-	-
c1ccc(C[C@H]2COc3c4ccccc4nn32)cc1	-	-	-
COc1ccc(S(=O)(=O)N(C)C[C@H]2OCCCC[C@H](C)Oc3ccc(NC(=O)Nc4ccc(F)cc4)cc3C(=O)N([C@H](C)CO)C[C@H]2C)cc1	?	16.6!	-
COc1ccc2cc(C(C)C(=O)NC3CCC(O)CC3)ccc2c1 (stereo not drawn)	-	-	.
COc1ccc(-c2ccc([C@H]3[C@H](CO)N4C(=O)CN(C(=O)C5CCC5)C[C@@H]34)cc2)cc1	-	-	-
S=C(Nc1ccc(Oc2ccccc2)cc1)N1CCOCC1	-	-	-
CO[C@H]1CN(C)C(=O)c2cc(NC(=O)Nc3ccccc3)ccc2OC[C@@H](C)NC[C@@H]1C	25.7	-	-
CN1CCN(C(=O)C[C@H]2CC[C@@H]3[C@H](COC[C@@H](O)CN3C(=O)Cc3ccccc3)O2)CC1	-	-	-
C=CCC[C@@H](Cc1ccc(F)cc1)C(=O)OC[C@H](C)NC(=O)[C@H](CC=C)CC(=O)N(CCO)Cc1ccccc1	-	-	-
COc1ccccc1/C=C1\SC(=O)N(CC(=O)N(C)C2CCS(=O)(=O)C2)C1=O (stereo not drawn)	-	-	.
Cc1c(-c2ccc(OCCN3CCOCC3)cc2)c(=O)oc2ccc3ccccc3c12	-	19	-
C[C@H](CO)N1C[C@H](C)[C@H](CN(C)C(=O)c2ccccc2F)Oc2ncc(-c3ccccc3)cc2C1=O	.	-	-
CC12CCC(=O)N1C(C(=O)Nc1nc(-c3ccc(F)cc3)cs1)CS2 (stereo not drawn)	-	-	.
C[C@@H]1CN([C@@H](C)CO)C(=O)c2cc(C#CCN(C)C)cnc2O[C@@H]1CN(C)Cc1ccc(F)cc1	-	-	-
COc1ccc(NC(=O)CN(C)C(=O)CCC(=O)c2ccc(C)cc2)cc1	-	-	-
O=C(c1ccccc1)N1CC[C@@H]2[C@H]1c1cc(C#CC3CCCCC3)ccc1N[C@@H]2CO	52	-	.
ON=C(c1ccccc1)c1ccc2c3c(cccc13)CC2	-	-	-
O=c1c2cc(Br)ccc2[nH]c(=S)n1Cc1ccccc1	-	-	-
